Reference: ChEMBL document CHEMBL4033712, “Synthesis and biological evaluation of new C-12(α/β)-(N-) sulfamoyl-phenylamino-14-deoxy-andrographolide derivatives as potent anti-cancer agents” (Bioorg Med Chem Lett, 2017)

What was measured:
Type in all cases: functional
BT-549 = experiment: Growth inhibition of human BT549 cells incubated for 48 hrs by sulforhodamine B assay; conditions: BT-549, 48 h
In short: (§1)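 NCI-60 five-dose screen at 0.01, 0.1, 1, 10 and 100 µM, 48 h incubation, sulforhodamine B end point. GI50 (50% decrease in net growth), TGI (total growth inhibition) and LC50 (net 50% loss of initial cells) taken from log concentration versus % growth inhibition curves.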

K562 = experiment: Growth inhibition of human K562 cells incubated for 48 hrs by sulforhodamine B assay; conditions: K562, 48 h; in short: as §1
RXF 393 = experiment: Growth inhibition of human RXF393 cells incubated for 48 hrs by sulforhodamine B assay; conditions: RXF 393, 48 h
In short: (§2)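 NCI 60 human tumour cell line panel, five-dose study at 0.01, 0.1, 1, 10 and 100 µM, 48 h incubation. Sulforhodamine B protein-binding dye end point. GI50 (50% decrease in net cell growth), TGI (total growth inhibition) and LC50 (net 50% loss of initial cells) read from log concentration versus % growth inhibition curves.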

OVCAR-3 = experiment: Growth inhibition of human OVCAR3 cells incubated for 48 hrs by sulforhodamine B assay; conditions: OVCAR-3, 48 h; in short: as §1
SF-539 = experiment: Growth inhibition of human SF539 cells incubated for 48 hrs by sulforhodamine B assay; conditions: SF-539, 48 h; in short: as §2
SK-MEL-2 = experiment: Growth inhibition of human SK-MEL-2 cells incubated for 48 hrs by sulforhodamine B assay; conditions: SK-MEL-2, 48 h; in short: as §2
COLO 205 = experiment: Growth inhibition of human COLO205 cells incubated for 48 hrs by sulforhodamine B assay; conditions: COLO 205, 48 h; in short: as §1
EKVX = experiment: Growth inhibition of human EKVX cells incubated for 48 hrs by sulforhodamine B assay; in short: as §1
HCT-116 = experiment: Growth inhibition of human HCT116 cells incubated for 48 hrs by sulforhodamine B assay; conditions: HCT-116, 48 h; in short: as §1
Hs-578T = experiment: Growth inhibition of human Hs 578T cells incubated for 48 hrs by sulforhodamine B assay; in short: as §1
OVCAR-8 = experiment: Growth inhibition of human OVCAR8 cells incubated for 48 hrs by sulforhodamine B assay; conditions: OVCAR-8, 48 h; in short: as §1
TK-10 = experiment: Growth inhibition of human TK10 cells incubated for 48 hrs by sulforhodamine B assay; conditions: TK-10, 48 h; in short: as §2
SK-MEL-28 = experiment: Growth inhibition of human SK-MEL-28 cells incubated for 48 hrs by sulforhodamine B assay; conditions: SK-MEL-28, 48 h; in short: as §2
786-0 = experiment: Growth inhibition of human 786-0 cells incubated for 48 hrs by sulforhodamine B assay; conditions: 786-0, 48 h; in short: as §1
MDA-MB-435 = experiment: Growth inhibition of human MDA-MB-435 cells incubated for 48 hrs by sulforhodamine B assay; conditions: MDA-MB-435, 48 h; in short: as §1
HL-60(TB) = experiment: Growth inhibition of human HL-60(TB) cells incubated for 48 hrs by sulforhodamine B assay; conditions: HL-60, 48 h
In short: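 NCI-60 five-dose screen at 0.01, 0.1, 1, 10 and 100 µM for 48 h, sulforhodamine B read-out. GI50 taken from log concentration versus % growth inhibition curves as the concentration giving 50% decrease in net cell growth.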

SK-MEL-5 = experiment: Growth inhibition of human SK-MEL-5 cells incubated for 48 hrs by sulforhodamine B assay; conditions: SK-MEL-5, 48 h; in short: as §2
HCT-15 = experiment: Growth inhibition of human HCT15 cells incubated for 48 hrs by sulforhodamine B assay; conditions: HCT-15, 48 h; in short: as §1
KM12 = experiment: Growth inhibition of human KM12 cells incubated for 48 hrs by sulforhodamine B assay; conditions: KM12, 48 h; in short: as §1
M14 = experiment: Growth inhibition of human M14 cells incubated for 48 hrs by sulforhodamine B assay; conditions: M14, 48 h; in short: as §1
SNB-19 = experiment: Growth inhibition of human SNB19 cells incubated for 48 hrs by sulforhodamine B assay; conditions: SNB-19, 48 h; in short: as §2
MCF7 = experiment: Growth inhibition of human MCF7 cells incubated for 48 hrs by sulforhodamine B assay; conditions: MCF7, 48 h; in short: as §1
T47D = experiment: Growth inhibition of human T47D cells incubated for 48 hrs by sulforhodamine B assay; in short: as §2
SF-295 = experiment: Growth inhibition of human SF295 cells incubated for 48 hrs by sulforhodamine B assay; conditions: SF-295, 48 h; in short: as §2
HOP-92 = experiment: Growth inhibition of human HOP92 cells incubated for 48 hrs by sulforhodamine B assay; conditions: HOP-92, 48 h; in short: as §1
NCI-H522 = experiment: Growth inhibition of human NCI-H522 cells incubated for 48 hrs by sulforhodamine B assay; conditions: NCI-H522, 48 h; in short: as §1
A549 = experiment: Growth inhibition of human A549/ATCC cells incubated for 48 hrs by sulforhodamine B assay; conditions: A549, 48 h; in short: as §1
NCI-H322M = experiment: Growth inhibition of human NCI-H322M cells incubated for 48 hrs by sulforhodamine B assay; in short: as §1
[1] = read-out: LC50 (the source's name)

Compound: C=C1CC[C@@H]2[C@](C)(COC(C)=O)[C@H](OC(C)=O)CC[C@@]2(C)[C@H]1CC(Nc1ccc(S(=O)(=O)Nc2nccc(C)n2)cc1)C1=CCOC1=O (some centres undefined)
- GI50 (BT-549): 2.3 µM
- TGI (BT-549): 5.61 µM
- CC50 (BT-549; [1]): 18.7 µM
- GI50 (K562): 2.97 µM
- TGI (K562): 21.7 µM
- CC50 (K562; [1]): > 100 µM
- GI50 (RXF 393): 2.33 µM
- TGI (RXF 393): 4.18 µM
- CC50 (RXF 393; [1]): 7.49 µM
- GI50 (OVCAR-3): 1.76 µM
- TGI (OVCAR-3): 3.36 µM
- CC50 (OVCAR-3; [1]): 6.43 µM
- GI50 (SF-539): 2.07 µM
- TGI (SF-539): 4.73 µM
- CC50 (SF-539; [1]): 12.4 µM
- GI50 (SK-MEL-2): 6.01 µM
- TGI (SK-MEL-2): 20 µM
- CC50 (SK-MEL-2; [1]): 52.1 µM
- GI50 (COLO 205): 2.09 µM
- TGI (COLO 205): 4.66 µM
- CC50 (COLO 205; [1]): 11.9 µM
- GI50 (EKVX): 13.9 µM
- TGI (EKVX): 27.1 µM
- CC50 (EKVX; [1]): 52.7 µM
- GI50 (HCT-116): 1.6 µM
- TGI (HCT-116): 3.56 µM
- CC50 (HCT-116; [1]): 7.96 µM
- GI50 (Hs-578T): 6.65 µM
- LC50 (Hs-578T): > 100 µM
- TGI (Hs-578T): 43 µM
- GI50 (OVCAR-8): 2.61 µM
- TGI (OVCAR-8): 8.56 µM
- CC50 (OVCAR-8; [1]): 47.6 µM
- GI50 (TK-10): 4.94 µM
- TGI (TK-10): 15.8 µM
- CC50 (TK-10; [1]): 40.4 µM
- GI50 (SK-MEL-28): 2.83 µM
- LC50 (50% net cell kill) (SK-MEL-28): 36.3 µM
- TGI (SK-MEL-28): 10.1 µM
- GI50 (786-0): 2.27 µM
- LC50 (concentration giving net 50% loss of initial cells) (786-0): 13.8 µM
- TGI (786-0): 5.06 µM
- GI50 (MDA-MB-435): 2.92 µM
- TGI (MDA-MB-435): 10.4 µM
- CC50 (MDA-MB-435; [1]): 34.2 µM
- GI50 (HL-60(TB)): 2.1 µM
- TGI (HL-60(TB)): 5.63 µM
- CC50 (HL-60(TB); [1]): > 100 µM
- GI50 (SK-MEL-5): 3.79 µM
- TGI (SK-MEL-5): 14 µM
- CC50 (SK-MEL-5; [1]): 41.2 µM
- GI50 (HCT-15): 1.79 µM
- TGI (HCT-15): 4.24 µM
- CC50 (HCT-15; [1]): 10.2 µM
- GI50 (KM12): 4.59 µM
- TGI (KM12): 16.4 µM
- CC50 (KM12; [1]): 44.4 µM
- GI50 (M14): 2.81 µM
- TGI (M14): 10.8 µM
- CC50 (M14; [1]): 72.6 µM
- GI50 (SNB-19): 6.3 µM
- TGI (SNB-19): 20.7 µM
- CC50 (SNB-19; [1]): 52.7 µM
- GI50 (MCF7): 2.27 µM
- TGI (MCF7): 12.5 µM
- CC50 (MCF7; [1]): > 100 µM
- GI50 (T47D): 2.77 µM
- TGI (T47D): 8.33 µM
- CC50 (T47D; [1]): > 100 µM
- GI50 (SF-295): 12.4 µM
- TGI (SF-295): 25.6 µM
- CC50 (SF-295; [1]): 52.9 µM
- GI50 (HOP-92): 6.24 µM
- TGI (HOP-92): 18.9 µM
- CC50 (HOP-92; [1]): 44.5 µM
- GI50 (NCI-H522): 1.26 µM
- TGI (NCI-H522): 3.1 µM
- CC50 (NCI-H522; [1]): 7.62 µM
- GI50 (A549): 8.19 µM
- TGI (A549): 21.9 µM
- CC50 (A549; [1]): 52.2 µM
- GI50 (NCI-H322M): 11.3 µM
- TGI (NCI-H322M): 23.9 µM
- CC50 (NCI-H322M; [1]): 50.7 µM
